Bioassay records: PubChem BioAssay, The Scripps Research Institute Molecular Screening Center
LEDGF integ inh: blockers of LEDGF/p75-dependent integrase strand transfer – biochemical, TR-FRET, high throughput, primary screen. HIV-1 integrase (with human LEDGF/p75). TR-FRET IN-LEDGF/p75 DNA integration, Eu/Cy5. inhibition, % at 3.7 µM. hit rate 0.64% among 370,000. AID 743269, 2014;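 active = inhibition above the screen-wide mean plus 3 SD, cut at about 13% in these data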;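 note: signal is the Cy5 over europium emission ratio at 671 and 618 nm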
UHRF1 MBD2 ctr: UHRF1 methylated DNA binding inhibitors, primary screen, counter-screen for MBD2 inhibitor project, biochemical, TR-FRET, human UHRF1, single concentration; hit rate 0.75% among 370,000; E3 ubiquitin-protein ligase UHRF1 (Homo sapiens), Q96T88; UHRF1 binding to methylated oligo; inhibition, % at 4.4 µM;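 note: UHRF1 SRA domain binding a hemimethylated CpG hairpin DNA probe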
Target sequence (Q96T88 whole entry, looked up, the tested form may be a part): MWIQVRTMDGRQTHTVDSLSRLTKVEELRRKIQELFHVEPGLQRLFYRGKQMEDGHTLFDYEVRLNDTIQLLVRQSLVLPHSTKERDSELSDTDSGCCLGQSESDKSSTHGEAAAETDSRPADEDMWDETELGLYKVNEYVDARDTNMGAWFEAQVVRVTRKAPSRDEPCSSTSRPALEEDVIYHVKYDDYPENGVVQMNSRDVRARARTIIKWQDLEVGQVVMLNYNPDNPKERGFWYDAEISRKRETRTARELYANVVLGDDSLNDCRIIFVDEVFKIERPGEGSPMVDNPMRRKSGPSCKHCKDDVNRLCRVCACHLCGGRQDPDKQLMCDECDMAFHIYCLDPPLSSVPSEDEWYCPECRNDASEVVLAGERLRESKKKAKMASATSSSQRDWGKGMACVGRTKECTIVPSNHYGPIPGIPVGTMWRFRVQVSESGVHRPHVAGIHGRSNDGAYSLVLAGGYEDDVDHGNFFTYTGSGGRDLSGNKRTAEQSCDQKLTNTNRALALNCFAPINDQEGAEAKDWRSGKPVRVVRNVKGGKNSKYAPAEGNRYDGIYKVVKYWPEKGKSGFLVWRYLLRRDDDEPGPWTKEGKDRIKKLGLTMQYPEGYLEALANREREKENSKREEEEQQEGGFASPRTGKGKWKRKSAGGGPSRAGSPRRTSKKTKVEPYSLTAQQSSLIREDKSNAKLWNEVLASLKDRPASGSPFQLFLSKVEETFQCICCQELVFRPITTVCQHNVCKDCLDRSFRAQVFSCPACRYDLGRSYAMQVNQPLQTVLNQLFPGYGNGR
MBD2 DNA inh: inhibitors of MBD2 binding to methylated DNA, primary screen, biochemical, TR-FRET, DNA-binding domain, human | Methyl-CpG-binding domain protein 2 (Homo sapiens), Q9UBB5 | MBD2 binding to methylated oligonucleotide | hit rate 0.31% among 370,000 | inhibition, % at 4.4 µM; in the data active = inhibition above about 13%
TDP2 absorb: human TDP2 enzyme inhibitors, primary screen, biochemical, epi absorbance, recombinant enzyme | inhibition, % at 12.8 µM | T5PNP hydrolysis, p-nitrophenol absorbance 415 nm | AID 720702, 2013 | Tyrosyl-DNA phosphodiesterase 2 (Homo sapiens), O95551 | hit rate 0.34% among 370,000;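 active = inhibition above the mean of all tested compounds plus 3 SD, set per campaign, cut at about 25% in these data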
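System: recombinant human TDP2 / Amount: 120 nM TDP2 per well / Also added: 5 mM T5PNP chromogenic substrate / Doses: 12.8 µM single point, 1% DMSO / Incubation: 2 h at 37 °C / Detection: p-Nitrophenol epi absorbance / Evaluation: % inhibition relative to enzyme-containing and enzyme-free wells / Repeats: singlicate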
DDE Tn6 FP inh: inhibitors of Tn6 peptide binding to fibrin DD(E), primary screen, biochemical, fluorescence polarization, human fibrin, Tn6 probe; Fibrin DD(E) TRITC-Tn6 fluorescence polarization displacement; hit rate 0.21% among 370,000; AID 720509, 2013; inhibition, % at 8.3 µM;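 active = inhibition above a per-campaign cutoff: mean of compounds within control limits plus 3 SD, cut at about 15% in these data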
Tn7 DDE FP: inhibitors of Tn7 peptide binding to fibrin DD(E), primary screen, biochemical, fluorescence polarization, human fibrin, Tn7 probe. FP displacement of FITC-Tn7 peptide from fibrin DD(E); 0% = median of compound wells per plate. inhibition, % at 8.3 µM. hit rate 0.13% among 370,000;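 active = inhibition above the mean of compounds falling within the control limits plus 3 SD of them, cut at about 14% in these data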
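System: human fibrin DD(E); quantity: Fibrin-DD(E) at 2 µM final; also added: fluorescent Tn7 probe at 0.1 µM; compound dosing: single nominal test concentration of 8.3 µM per compound; schedule: 10 min preincubation, 3 h with tracer, room temperature; detection: fluorescence polarization of the labelled Tn7 tracer; repeats: one replicate per compound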
UHRF1 ctr MBD2: UHRF1 methylated DNA binding inhibitors, counter-screen for MBD2 inhibitor project, biochemical, TR-FRET, human UHRF1. shares compounds with MBD2 DNA inh. UHRF1 binding to methylated oligonucleotide. inhibition, % at 4.4 µM. hit rate 25% among 1,000. AID 720530, 2013;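 note: UHRF1 SRA domain binding a labeled hemimethylated CpG hairpin DNA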
MBD2 confirm: inhibitors of MBD2 binding to methylated DNA, confirmation, biochemical, TR-FRET, DNA-binding domain, human. TR-FRET MBD2-DBD binding to methylated oligonucleotide. inhibition, % at 4.4 µM. hit rate 26% among 1,000. AID 720531, 2013. shares compounds with MBD2 DNA inh; in the data active = inhibition above about 14%
Numbers stand for hits; i = inactive; nt = not tested or not shown. The list is not random: actives were taken first. Their share in the collection is about 1.9%. Cut-off read from the data, not from the text of the source, unless noted: active = inhibition above about 21%; inactive = the rest.

SMILES	LEDGF integ inh	UHRF1 MBD2 ctr	MBD2 DNA inh	TDP2 absorb	DDE Tn6 FP inh	Tn7 DDE FP	UHRF1 ctr MBD2	MBD2 confirm
COc1ccc(NC(=O)CN(C)C(=O)c2cccc(-n3cccc3)c2)cc1	i	58.5	32.7	i	i	i	43.1	37.8
CCCc1nc2ccc(Cl)cn2c1Cc1cccc(Cl)c1	i	i	i	i	i	i	nt	nt
O=C1C=C(c2ccc(C(=O)O)cc2)C[C@@H](c2ccc3c(c2)OCO3)C1	i	i	15.7	i	i	i	i	i
COc1ccc(C(=O)N(CC(=O)NC(C)(C)C)c2ccc3c(c2)OCCO3)cc1OC	i	i	16.4	i	i	i	i	i
CCOc1cc(/C=N/n2cnnc2)ccc1OS(=O)(=O)c1ccc(C)cc1	i	i	14.3	i	i	i	i	i
Cc1c(C(N)=O)cc([N+](=O)[O-])cc1[N+](=O)[O-]	i	22.5	17.0	i	i	i	i	i
CN=c1scc(-c2ccccc2F)n1/N=C/c1ccc[nH]1	i	i	i	i	i	i	nt	nt
COCCCn1cc(CN2CC(N3CCN(C)CC3)CS2(=O)=O)nn1 (centres undefined)	i	i	13.5	i	i	i	i	i
Cc1cccc(NC(=O)CNC(=O)c2cccc(-n3cccc3)c2)c1C	i	69.2	31.2	i	i	i	62.0	43.8
Cc1onc(-c2ccccc2)c1-c1ccnn1C(=O)NC(C)C	i	i	i	i	i	i	nt	nt
COc1cccc(CC(=O)Nc2ccc(S(=O)(=O)N3CCCCC3)cc2)c1	i	i	13.3	i	i	i	i	i
COc1cccc(C(=O)NC2CC3CCCC(C2)N3CC(=O)Nc2ccccc2)c1 (centres undefined)	i	i	13.2	i	i	i	i	i
COC(=O)[C@]12C[C@H](CC(=O)NCCCN3CCCC3=O)C(=O)N(CCC3=CCCCC3)C1=C[C@H](C(C)(C)C)O[C@@H]2C	i	i	i	i	i	i	nt	nt
COc1ccccc1NC(=O)Nc1ccc(CC#N)cc1	i	i	60.4	i	i	i	i	i
CC(C)S(=O)(=O)N[C@@H]1c2cc3c(cc2[C@H](c2ccccc2)[C@H]1C)OCO3	i	i	i	i	i	i	nt	nt
O=C(NC1CC[C@@]23CCCN2C(=O)CCC[C@H]3C1)c1ccccc1 (some centres undefined)	i	i	i	i	i	i	nt	nt
CC(C)C[C@H]1COc2ccc(Cl)cc2S(=O)(=O)N1	i	i	i	i	i	i	nt	nt
O=C(Nc1ccc(C(=O)N2CCCC2)cc1)C1CCCC1	i	i	i	i	i	i	nt	nt
C=CCn1c(C)cc(C(=O)CSc2nc3ccccc3[nH]2)c1C	i	i	19.5	i	i	i	i	i
Cc1cccc(CN2CCN(C3CN(Cc4cn(Cc5ccc(Cl)cc5)nn4)S(=O)(=O)C3)CC2)c1 (centres undefined)	i	i	13.2	i	i	i	i	i
c1ccc(-n2nc3c(ccc4cnnc43)[nH]2)cc1	i	i	14.9	i	i	i	i	i
NS(=O)(=O)c1ccc(S(=O)(=O)N2CCCC2)cc1	i	i	i	i	i	i	nt	nt
Cc1ccc(-n2c(SCC(=O)Nc3ccccc3-c3ccccc3)nnc2-c2ccccn2)cc1	i	i	i	i	i	i	nt	nt
COC(=O)c1ccc(C(=O)OC)c(NC(=S)N2CCCC(CO)C2)c1 (centres undefined)	i	i	24.2	i	i	i	i	i
CCCc1c(-c2ccc(OC)cc2)ncn1CCc1ccccc1OC	i	i	i	i	i	i	nt	nt
SMILES	LEDGF integ inh	UHRF1 MBD2 ctr	MBD2 DNA inh	TDP2 absorb	DDE Tn6 FP inh	Tn7 DDE FP	UHRF1 ctr MBD2	MBD2 confirm
O=C(O)c1ccc(NC(=O)c2ccc3c(c2)C(=O)N(c2ccccc2)C3=O)cc1	i	i	i	i	i	i	nt	nt
CCOC(=O)N1CCN(C(=O)c2ccc(C#CC3(O)CCCCC3)cc2)CC1	i	25.9	14.7	i	i	i	i	i
COc1ccccc1-c1cc(NC=O)c2ncc(-c3cccc(C(F)(F)F)c3)n2c1	i	i	i	i	i	i	nt	nt
O=C1C=C(c2ccc(O)cc2)C[C@@H](c2ccc3c(c2)OCO3)C1	i	i	i	i	i	i	nt	nt
OCCCNCc1cccc2ccccc12	i	i	14.9	i	i	i	i	18.9
O=C(CNc1n[nH]c(=O)[nH]c1=O)N/N=C/c1cccnc1	i	i	i	i	i	i	nt	nt
CN1CCCCC(NC(=O)c2ccccn2)C1=O (centres undefined)	i	i	i	i	i	i	nt	nt
Cc1ccc(NC(=O)CN(C)C(=O)c2cccc(-n3cccc3)c2)cc1	i	76.8	36.0	i	i	i	66.1	47.3
CN(C)CCN1CCN(C2CN(Cc3cn(Cc4ccccc4)nn3)S(=O)(=O)C2)CC1 (centres undefined)	i	i	14.8	i	i	i	i	i
CN(CCO)c1cccc2c1S(=O)(=O)N(Cc1cn(Cc3cccc(C(F)(F)F)c3)nn1)Cc1ccccc1O2	i	i	i	i	i	i	nt	nt
O=C(COC(=O)c1ccc(O)cc1O)NC1CCCCCC1	i	i	19.5	i	i	i	i	i
O=C(C1CC1)N1CCC(Oc2cccc(C(=O)N3CCCCC3CCO)c2)CC1 (centres undefined)	i	i	i	i	i	i	nt	nt
Cc1cc2c(nc1C)CCCN2S(=O)(=O)c1ccc(F)cc1	i	i	i	i	i	i	nt	nt
CCCC1CCc2c(sc(N)c2C(N)=O)C1 (centres undefined)	i	i	i	i	i	i	nt	nt
COc1ccc2nc(NC(=O)CN3C(=O)NC4(CCCCC4)C3=O)sc2c1	i	i	i	i	i	i	nt	nt
COc1ccc(-n2c(SCC(=O)N3CCCC3)nnc2-c2ccncc2)cc1	i	i	i	i	i	i	nt	nt
